The values that follow come from ChEMBL document CHEMBL4130343, “Design, synthesis, and evaluation of benzofuran derivatives as novel anti-pancreatic carcinoma agents via interfering the hypoxia environment by targeting HIF-1α pathway” (Eur J Med Chem, 2017).

Each structure is given as a SMILES string. Converted amounts (≈) assume the structure as drawn.

In series [1] the test system is HCT-116. In words: Antiproliferative activity against p53-deficient human HCT116 cells after 48 hrs by MTT assay. The format is functional, cell-based. Conditions: HCT-116, 48 h. An outline of the steps: (§1)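 Cells were seeded at 5×10^5 cells/mL overnight and exposed to graded compound concentrations for 48 h. MTT (5 mg/mL stock) was added for 4 h at 37 °C, and formazan was dissolved in DMSO. Absorbance was read at 570 nm. IC₅₀ was fitted from the curves; values are mean ± SD, n = 3.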
A general note: Formazan colour is commonly taken as a measure of viable cells.

Another series has as its system MCF7. In words: Antiproliferative activity against human MCF7 cells after 48 hrs by MTT assay. The format is functional, cell-based. Conditions: MCF7, 48 h. The procedure, abridged: as §1
Series [2] is described as follows: Effective permeability of the compound at pH 7.4 by PAMPA. The format is ADME. Conditions: read-out: Peff. The procedure, abridged: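 Effective permeability was measured by double-sink PAMPA on a pION PAMPA Explorer.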
(In general: PAMPA measures passive passage across an artificial lipid membrane.)

A short description of series [3]: Distribution co-efficient, log D of the compound at pH 7.4. The format is physicochemical. Conditions: buffer. An outline of the steps:
(§2)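 Intrinsic aqueous solubility and log D at pH 7.4 were measured on a pION Gemini Profiler.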

Series [4] is described as follows: Intrinsic aqueous solubility of the compound. The format is physicochemical. Conditions: read-out: Intrinsic_solubility. An outline of the steps: as §2
For series [5], the system named is PANC-1. In words: Antiproliferative activity against human PANC1 cells after 48 hrs by MTT assay. The format is functional, cell-based. To be noted: PANC-1, 48 h. An outline of the steps: as §1
Another series concerns BXPC-3. Kind of series: Antiproliferative activity against human BxPC3 cells after 48 hrs by MTT assay. The format is functional, cell-based. To be noted: BXPC-3, 48 h. An outline of the steps:
as §1

The test system of another series is MDA-MB-231. In words: Antiproliferative activity against human MDA-MB-231 cells after 48 hrs by MTT assay. The format is functional, cell-based. Conditions: MDA-MB-231, 48 h. The procedure, abridged: as §1
In series [6] the test system is HCT-116. In words: Antiproliferative activity against human HCT116 cells after 48 hrs by MTT assay. Conditions: HCT-116, 48 h. The format is functional, cell-based. An outline of the steps:
as §1

For the next series, the system named is A549. Kind of series: Antiproliferative activity against human A549 cells after 48 hrs by MTT assay. The format is functional, cell-based. Conditions: A549, 48 h. An outline of the steps:
as §1

The subject of series [7] is PANC-1. In words: Antitumor activity against human PANC1 cells xenografted in nude mouse assessed as inhibition of tumor weight at 10 mg/kg administered every 2 days for 21 days relative to vehicle-treated control. The format is functional. On the technique in general: A xenograft is tissue or cells of one species grown in another, often human tumour cells in immunodeficient mice.

Usually IC50 stands for the concentration needed to halve the response being measured. Higher therefore signals weaker potency. What is called logD is lipophilicity at a set pH, counting ionised and neutral species. A lower logD goes with lower lipophilicity. Usually inhibition in vivo stands for the change of the read-out against control, counted positive when it falls.

With `CCN(CC)CCNC(=O)c1oc2ccc(N(Cc3ccc(Br)cc3)S(=O)(=O)c3ccc(Br)cc3)cc2c1C`, the IC50 in the series on HCT-116 [1] was 1660 nM; in the series on MCF7, 2840 nM; in the series with PANC-1 [5], 1520 nM; with BXPC-3, 1080 nM; in the series with MDA-MB-231, 3730 nM; in the series on HCT-116 [6], 2390 nM. In addition, half-maximal inhibition in the series with A549 (IC50) was put at 2980 nM. Besides, in series [2], the Papp is 2.54 ×10⁻⁶ cm/s. This molecule also yielded a logD in series [3] of 2.53. Moreover, in [4], the solubility was found to be 21 µg/mL (≈ 31 µM).
In the case of `COc1cccc2c1C(=O)c1c(O)c3c(c(O)c1C2=O)C[C@@](O)(C(=O)CO)C[C@@H]3O[C@H]1C[C@H](N)[C@H](O)[C@H](C)O1` [DOXORUBICIN], in the series on PANC-1 [7], the inhibition in vivo at 10 mg/kg stood at 71.9%. Besides, the IC50 with PANC-1 [5] came to 410 nM; with BXPC-3 it was 560 nM; with MDA-MB-231, 490 nM.
With `Cc1c(C(=O)NCCCN(C)C)oc2ccc(N(Cc3ccc(Br)cc3)S(=O)(=O)c3ccc(Br)cc3)cc12`, the IC50 with HCT-116 [1] came to 3730 nM; in the series with MCF7, 3710 nM; in the series on PANC-1 [5], 2300 nM; with BXPC-3, 2020 nM; with MDA-MB-231, 6680 nM; in the series with HCT-116 [6], 3070 nM. For the same molecule, it took 4310 nM to reach half-maximal inhibition in the series on A549 (IC50).
